Compound activity from PubChem.
An excerpt weighted towards active compounds, which were near 3.2% of everything screened.
zfTRPN1 agonist = zebrafish TRPN1 channel agonists, primary screen, cell-based, HEK293, calcium fluorescence | HEK293 zebrafish TRPN1-YFP, Fluo-8 calcium fluorescence; 100% = response to 87 µM carbachol | 220,000 tested, 0.18% active | activation, % at 3 µM;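 active means activation above its plate's cutoff, the mean activation of test wells on that plate plus 3 SD, cut at about 19% in these data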
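System: zebrafish TRPN1-YFP in HEK293 cells / Dosing: 3 µM single point / Timing: dye loading 1 h at 37 °C, then 30 min room temperature / Signal: Fluo-8 calcium fluorescence, excitation 470-495 nm, emission 515-575 nm / Read-out basis: percent activation from peak over basal fluorescence ratio, control-normalized / Control set: high carbachol 87 µM, low DMSO alone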
OX1R antag-1 = OX1R (HCRTR1) antagonists, primary screen, fluorescence, CHO/OX1R cells, Fluo-8 calcium, orexin A | Fluo-8 calcium fluorescence | inhibition, % at 5 µM | 330,000 tested, 0.43% active | AID 434989, 2010;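 active means inhibition above its plate's threshold, mean inhibition of all tested compounds on the plate plus 3 SD, cut at about 37% in these data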
GPR7 antag = GPR7 receptor antagonists, primary screen, cell-based, fluorescence, single concentration | Neuropeptides B/W receptor type 1 (Homo sapiens), P48145 | GPR7-expressing cells, fluorescence antagonist assay | inhibition, % at 4.4 µM | 290,000 tested, 1.1% active | AID 1861, 2009; in the data active means inhibition above about 16%, passing the limit was not always enough;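 further: cells stimulated with the agonist NPW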
CHO parental Ca = ATP-evoked calcium signal inhibitors, parental CHO, primary screen, counter-screen for OX1R antagonist project, cell-based, fluorescence, Fluo-8 calcium dye. parental CHO-K1, ATP-induced calcium, Fluo-8 fluorescence. inhibition, % at 5.6 µM. 330,000 tested, 0.63% active. AID 463079, 2010;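 active means inhibition above that plate's mean sample inhibition plus 3 SD, cut at about 26% in these data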
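Test system: untransfected parental CHO cell line; also added: ATP stimulus; dosing: 5.6 µM, single dose; signal: calcium-sensitive Fluo-8 fluorescence; measure: percent inhibition of ATP-evoked calcium rise, normalized to controls; benchmarks: low control ATP plus DMSO, high control DMSO only; replication: one well per compound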
OX1R antag-2 = antagonists of human orexin 1 receptor (OX1R); Orexin/Hypocretin receptor type 1 (Homo sapiens), O43613; OX1R-expressing cells, FRET antagonist read-out; inhibition, % at 6.6 µM; 330,000 tested, 1.8% active; in the data active means inhibition mostly above about 38%, no sharp cut-off; inactive means mostly below about 40%
TRPML3 agonist = human TRPML3 channel agonists, primary screen, cell-based, HEK293 TRPML3-YFP, Fluo-8 calcium fluorescence, 3 µM; Mucolipin-3 (Homo sapiens), Q8TDD5; 100% = the carbachol control signal; activation, % at 3 µM; 220,000 tested, 0.29% active;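 active means activation above its plate's cutoff, the mean activation of the plate's test wells plus 3 SD, cut at about 12% in these data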
Target sequence (Q8TDD5 whole entry, looked up): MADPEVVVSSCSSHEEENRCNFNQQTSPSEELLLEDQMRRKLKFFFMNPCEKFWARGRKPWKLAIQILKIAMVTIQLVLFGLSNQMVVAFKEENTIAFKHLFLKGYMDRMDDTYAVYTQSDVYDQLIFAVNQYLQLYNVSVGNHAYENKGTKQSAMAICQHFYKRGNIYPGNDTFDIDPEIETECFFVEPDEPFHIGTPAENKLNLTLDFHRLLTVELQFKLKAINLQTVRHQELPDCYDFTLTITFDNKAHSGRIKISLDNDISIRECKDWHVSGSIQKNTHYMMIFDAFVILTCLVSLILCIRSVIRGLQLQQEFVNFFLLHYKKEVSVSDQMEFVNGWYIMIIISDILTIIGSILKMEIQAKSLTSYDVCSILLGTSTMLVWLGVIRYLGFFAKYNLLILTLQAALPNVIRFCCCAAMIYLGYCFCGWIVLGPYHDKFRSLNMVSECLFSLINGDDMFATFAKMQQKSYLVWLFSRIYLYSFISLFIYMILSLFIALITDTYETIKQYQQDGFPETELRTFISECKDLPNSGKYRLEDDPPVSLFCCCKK
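Test system – HEK293 line with stable expression of human TRPML3-YFP channel · Control set – carbachol 87 µM final as high control (100%), DMSO as low control (0%) · Signal – Fluo-8 calcium dye fluorescence, ex 470-495, em 515-575 nm · Incubation – 1-h 37 °C dye load, 5-s basal, 120-s post-compound reads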
Of the large screens only hits and unclear results are named; the others gave an inactive call.

COc1ccc(-c2cn(-c3ccc(OC)cc3)c3[n+]2-c2ccccc2CC3)cc1	GPR7 antag 24
Cc1ccc(/C=N\NC(=O)Cc2noc3ccccc23)cc1	none (no result: zfTRPN1 agonist, TRPML3 agonist)
CCn1c2ccccc2c2cc(NC(=O)CSc3nnc(-c4ccc(OC)cc4)n3N)ccc21	OX1R antag-2 49.6
CCN(CC)CC(=O)N1CCCC(N2CCN(c3cccc(C(F)(F)F)c3)CC2)C1 (centres undefined)	none (no result: zfTRPN1 agonist, TRPML3 agonist)
CCCCOC(=O)c1[nH]c2c(c1C)C(=O)CC(c1cc(OC)c(OC)c(OC)c1)C2 (centres undefined)	CHO parental Ca 62
COc1cccc(C(=O)Nc2cccc3ccccc23)c1	none (no result: zfTRPN1 agonist, OX1R antag-1, CHO parental Ca, OX1R antag-2, TRPML3 agonist)
CCOCCCNC(=O)C1CCCN(S(=O)(=O)c2cccc3nsnc23)C1 (centres undefined)	none (no result: zfTRPN1 agonist, TRPML3 agonist)
NN1C(=O)c2cccc3c(C(=O)O)ccc(c23)C1=O	OX1R antag-2 58
CC(Nc1ncnc2sccc12)c1ccccc1 (centres undefined)	CHO parental Ca 42 (no result: zfTRPN1 agonist, TRPML3 agonist)
C[C@H](CO)N1C[C@H](C)[C@@H](CN(C)S(=O)(=O)c2cn(C)cn2)Oc2ccc(NS(=O)(=O)c3ccccc3)cc2C1=O	none (no result: zfTRPN1 agonist, GPR7 antag, TRPML3 agonist)
Cc1ccc(OCC(=O)NC2CCS(=O)(=O)C2)c(C)c1 (centres undefined)	none (no result: zfTRPN1 agonist, OX1R antag-1, CHO parental Ca, OX1R antag-2, TRPML3 agonist)
C/C(=N\Nc1nc2ccccc2nc1C)c1ccccc1O	OX1R antag-2 64
COc1ccc(CNC(=O)C2CCN(S(=O)(=O)c3c(C)noc3/C=C/N(C)C)CC2)cc1	none (no result: zfTRPN1 agonist, TRPML3 agonist)
N#Cc1ccsc1NC(=O)COC(=O)c1cc2ccccc2cc1O	OX1R antag-2 41
Cc1cc(/C=C2/SC(=S)N(c3cccc(C(F)(F)F)c3)C2=O)c(C)n1-c1cccnc1	CHO parental Ca 50
COC(=O)c1c(C)nc2nonc2c1N	OX1R antag-2 65
COc1cccc(-c2cc(C(=O)Nc3cc(OC)c(OC)c(OC)c3)no2)c1	OX1R antag-2 41
C=CCn1c(N)cc(=O)nc1SCC(=O)Nc1ccc(C(=O)OCC)cc1	none (no result: zfTRPN1 agonist, TRPML3 agonist)
CCc1nnc(SCC(=O)Nc2nccs2)n1CC	none (no result: zfTRPN1 agonist, TRPML3 agonist)
Cc1cc(/C=C2\SC(=S)NC2=O)c(C)n1-c1ccccc1	OX1R antag-2 45
O=C(OCC(=O)N1CCOCC1)c1ccc(Cl)cc1[N+](=O)[O-]	none (no result: zfTRPN1 agonist, TRPML3 agonist)
O=c1[nH]c(NCCO)nnc1Cc1ccccc1	none (no result: zfTRPN1 agonist, TRPML3 agonist)
O=C(NCc1ccc2c(c1)OCO2)C(=O)NCC1OCCCN1S(=O)(=O)c1cc(F)ccc1F (centres undefined)	none (no result: zfTRPN1 agonist, TRPML3 agonist)
Cc1ccc(SCCNC(=O)c2ccc(C)c(S(=O)(=O)Nc3ccccc3C)c2)cc1	OX1R antag-2 48
Cc1cccc(N(CC(O)CON=C2c3ccccc3-c3ccccc32)S(C)(=O)=O)c1 (centres undefined)	OX1R antag-2 63
Cc1ccccc1CS(=O)(=O)c1nnc([C@H](CC(C)C)NC(=O)OC(C)(C)C)o1	CHO parental Ca 43.1
CC(C)CNC(=O)c1ccc(Cl)c(NC(=O)COc2ccccc2)c1	none
O=C(COc1ccccc1)Nc1cccc(-c2ccc(N3CCOCC3)nn2)c1	none (no result: zfTRPN1 agonist, GPR7 antag, TRPML3 agonist)
Cc1nc(/N=C(\N)N(C)C)[nH]c(=O)c1C	none
Cc1cc(OCC(=O)N(Cc2ccccc2)C2CCS(=O)(=O)C2)ccc1Cl (centres undefined)	none (no result: zfTRPN1 agonist, TRPML3 agonist)
NC(=O)C[C@H](N)c1cn([C@@H](CC(N)=O)C(=O)N2CCNCC2)nn1	none (no result: zfTRPN1 agonist, GPR7 antag, TRPML3 agonist)
CN(C)S(=O)(=O)N1CCN(CC(O)COc2ccc3cc(Br)ccc3c2)CC1 (centres undefined)	CHO parental Ca 40
COC(=S)N/C(=N\S(=O)(=O)c1ccc(Cl)cc1)c1ccccc1	none (no result: zfTRPN1 agonist, TRPML3 agonist)
COc1cc(N2CCCC2)c(OC)cc1/C=C(/C#N)c1cccc(F)c1	OX1R antag-1 46, CHO parental Ca 51
COc1ccc(OC)c(/C=C/C(=O)OCC(=O)Nc2nnc(-c3ccccc3)o2)c1	none (no result: zfTRPN1 agonist, GPR7 antag, TRPML3 agonist)
Oc1cc(-n2cccn2)c(O)cc1-n1cccn1	GPR7 antag 46
COc1ccc(OC)c(CC(NC(C)=O)C(=O)NC2CCN(c3cc(C)nc4ncnn34)CC2)c1 (centres undefined)	CHO parental Ca 31
Cc1nc2ccc([N+](=O)[O-])cc2c(=O)n1Cc1cccc(F)c1	none (no result: zfTRPN1 agonist, TRPML3 agonist)
Cc1[nH]n(-c2ccc([N+](=O)[O-])cc2)c(=O)c1C=NCCc1ccc(S(N)(=O)=O)cc1	none
Nc1nc(N)c2ncc(C(=O)CCc3ccccc3)nc2n1	none
CCC(Oc1ccc2c(=O)c(-c3ccccc3OC)coc2c1)C(=O)OCc1ccccc1 (centres undefined)	CHO parental Ca 57
Cc1ccc(C(=O)O/N=C(\N)Cc2cccs2)c(Cl)c1	none (no result: zfTRPN1 agonist, TRPML3 agonist)
COc1cc(/C=C(\C#N)c2nc3ccccc3n2C)cc(OC)c1O	zfTRPN1 agonist 37, TRPML3 agonist 17
CCN1/C(=C/c2ccc3cc(C)ccc3[n+]2C)Sc2ccc3sccc3c21	none (no result: OX1R antag-1, CHO parental Ca, OX1R antag-2)
CCCCCc1ccc(OCCOCCn2c[n+](C)c3ccccc32)c(CCCCC)c1	GPR7 antag 39.8 (no result: OX1R antag-1, CHO parental Ca, OX1R antag-2)
COc1cc(/C=C2/SC(=S)N(Cc3ccccc3)C2=O)cc(Cl)c1O	OX1R antag-1 95, GPR7 antag 89, CHO parental Ca 67 (no result: zfTRPN1 agonist, TRPML3 agonist)
CCCCn1c(SCc2nc(N)nc(Nc3ccccc3C)n2)nc2ccccc2c1=O	OX1R antag-2 71
Cc1nc2ccccc2n1CC(=O)NC(C)C1CC2CCC1C2 (centres undefined)	none
CCOc1ccccc1NC(=O)c1nc(S(=O)(=O)Cc2ccccc2)ncc1Cl	none (no result: zfTRPN1 agonist, TRPML3 agonist)
CCN1/C(=C/c2ccc3cc(C)ccc3[n+]2CC)Sc2cc(C)ccc21	zfTRPN1 agonist 33.0, TRPML3 agonist 12.7 (no result: OX1R antag-1, CHO parental Ca, OX1R antag-2)
COc1cccc(CN(C)C(=O)c2cc(COc3c(F)cccc3F)on2)c1	none
O=C(Nc1ccccc1C(=O)N1CCCCCC1)c1cccc([N+](=O)[O-])c1	OX1R antag-2 53 (no result: zfTRPN1 agonist, TRPML3 agonist)
CCCCn1c(N)c(Sc2ccccc2[N+](=O)[O-])c(=O)[nH]c1=O	OX1R antag-2 55 (no result: zfTRPN1 agonist, TRPML3 agonist)
CC1(C)C2CCC1(CS(=O)(=O)Nc1ccc(S(=O)(=O)N3CCCC3)cc1)C(=O)C2 (centres undefined)	GPR7 antag 19
O=C(COC(=O)c1ccc([N+](=O)[O-])s1)NNC(=O)c1ccccc1	OX1R antag-2 56.7 (no result: zfTRPN1 agonist, GPR7 antag, TRPML3 agonist)
